Tests used:
Hepatitis C virus [1] = experiment: Antiviral activity against HCV genotype 1b infected in human Huh7 cells after 3 days by luciferase reporter gene assay; assay type: functional, cell-based, Hepacivirus hominis; settings: Huh-7, 72 h
Hepatitis C virus [2] = experiment: Antiviral activity against HCV genotype 1b infected in human Huh7 cells assessed as reduction in viral RNA level at 0.5 uM after 3 days by RT-qPCR; assay type: functional, Hepacivirus hominis, Huh-7; set-up: scale not given: the % may be the effect or the level left; settings: in the assay text read “2 uM” for “0.5 uM”
In short: (§1)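 Replicon-bearing Huh7 cells, 6 X 10^3 per well, exposed to compound in DMSO or DMSO alone for three days at 37 °C/5% CO2. Replicon RNA quantified by TaqMan Cells-to-CT RT-qPCR with NS5B primers/probe, using GAPDH in parallel wells as reference. Level relative to DMSO-treated cells calculated as 2-∆∆CT. Triplicate wells.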

Hepatitis C virus [3] = experiment: Antiviral activity against HCV genotype 1b infected in human Huh7 cells assessed as reduction in viral RNA level at 2 uM after 3 days by RT-qPCR; assay type: functional, Hepacivirus hominis, Huh-7; set-up: scale not given: the % may be the effect or the level left; in short: as §1
[4] = Therapeutic index, ratio of CC50 for human HuH7 cells to EC50 for HCV genotype 1b infected in human Huh7 cells
[5] = Cytotoxicity against human HuH7 cells assessed as inhibition of cell viability after 3 days by CellTiter 96 assay
Hepatitis C virus [6] = experiment: Antiviral activity against HCV genotype 1b infected in human Huh7 cells at 10 uM after 3 days by luciferase reporter gene assay; assay type: functional, Hepacivirus hominis; settings: Huh-7, 72 h
In short: (§2)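 Subgenomic luciferase replicon cells seeded at 6 X 10^3 per well. Next day, medium containing compound in DMSO, or DMSO alone, was added. After three days, luciferase read with ViViRen live-cell substrate. Percent inhibition is the triplicate average; 2mA served as control in single-dose runs.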

[7] = Cytotoxicity against human HuH7 cells assessed as inhibition of cell viability at 10 uM after 3 days by CellTiter 96 assay; assay type: cell-based, Huh-7; settings: read-out: INH
In short: (§3)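 Replicon cells plated at 6 X 10^3 per well and treated the next day with compound in DMSO, DMSO alone or nothing for three days at 37 °C/5% CO2. Viability measured by CellTiter 96 AQueous One, absorbance 450 nm. Percent inhibition is the average of triplicate wells.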

[8] = Cytotoxicity against human HuH7 cells assessed as inhibition of cell viability at 1 uM after 3 days by CellTiter 96 assay; assay type: cell-based, Huh-7; settings: read-out: INH; in short: as §3
Hepatitis C virus [9] = experiment: Antiviral activity against HCV genotype 1b infected in human Huh7 cells at 1 uM after 3 days by luciferase reporter gene assay; assay type: functional, Hepacivirus hominis; settings: Huh-7, 72 h; in short: as §2

| Structure (SMILES) | EC50 (Hepatitis C virus [1]) [µM] | selectivity ratio ([4]; HuH7 cells) | CC50 at 72 h [5] [µM] | inhibition at 10 µM (Hepatitis C virus [6]) [%] | cytotoxicity at 72 h, 10 µM [7] [%] | other results |
| --- | --- | --- | --- | --- | --- | --- |
| O=C(NO)c1cc2cc(Cl)ccc2s1 | 0.69 | 39 | 27 |  |  | Activity (Hepatitis C virus [2]): 75%; Activity (Hepatitis C virus [3]): 75% |
| O=C(/C=C/c1cccnc1)NO |  |  |  | 40 | 2 |  |
| O=C(NO)c1cc2ccccc2n1Cc1ccccc1 |  |  |  | 82 | 28 |  |
| C/C(=C\C(=O)NO)c1ccccc1 | 3.2 | 18 | 59 |  |  |  |
| Cc1[nH]c2ccccc2c1CCNCc1ccc(/C=C/C(=O)NO)cc1 [PANOBINOSTAT] |  |  | 0.0035 |  |  |  |
| COc1ccc(Cn2ccc3ccc(C(=O)NO)cc32)cc1 | 1.8 | 6 | 11 |  |  |  |
| COC(=O)/C=C/c1ccc(C(F)(F)F)cc1 |  |  |  | 0 | 1 |  |
| Nc1ccccc1NC(=O)/C=C/c1ccc(C(F)(F)F)cc1 |  |  |  | 94 | 82 |  |
| O=C(/C=C/c1ccc(C(F)(F)F)nc1)NO | 0.4 | 48 | 19 |  |  |  |
| O=C(C=C(c1ccccc1)c1ccccc1)NO |  |  |  | 64 | 4 |  |
| O=C(NO)c1sc2ccccc2c1Sc1ccccc1 |  |  |  | 8 | 4 |  |
| O=C(/C=C/c1ccc(C(F)(F)F)cc1Cl)NO | 1.1 | 14 | 15 |  |  |  |
| O=C(NO)c1cc2cc([N+](=O)[O-])ccc2s1 | 2.4 | 14 | 34 |  |  |  |
| O=C(NO)c1cc2ccc(C(F)(F)F)cc2s1 |  |  |  | 83 | 13 | cytotoxicity at 72 h, 1 µM [8]: 4%; inhibition at 1 µM (Hepatitis C virus [9]): 0% |
| O=C(/C=C/c1ccc(C(F)(F)F)cn1)NO | 0.38 | 34 | 13 |  |  |  |
| O=C(NO)c1cc2ccccc2n1-c1ccccc1 |  |  |  | 41 | 15 |  |
| O=C(NO)c1cn(Cc2ccccc2)c2ccccc12 |  |  |  | 99 | 92 |  |
| Nc1ccccc1NC(=O)c1ccc(CNC(=O)OCc2cccnc2)cc1 [ENTINOSTAT] | 1.4 |  | 5.1 |  |  | selectivity ratio ([4]; huh-7): 4 |
| O=C(O)c1sc2ccccc2c1S(=O)(=O)c1ccccc1 |  |  |  | 19 | 2 |  |
| O=C(/C=C/c1ccc([N+](=O)[O-])cc1)NO | 0.45 | 64 | 29 |  |  |  |
| O=C(CCc1ccc(C(F)(F)F)cc1)NO |  |  |  | 35 | 0 |  |
| Cc1ccc(/C=C/C(=O)NO)cc1 |  |  |  | 15 | 0 |  |
| O=C(NO)c1cc2ccc([N+](=O)[O-])cc2s1 | 3.7 | 15 | 54 |  |  |  |
| O=C(NCC1(c2nc(-c3ccccc3)cs2)CCOCC1)c1cccc(-c2noc(C(F)(F)F)n2)c1 |  |  |  | 22 | 21 |  |
| O=C(O)/C=C/c1ccc(C(F)(F)F)cc1 |  |  |  | 19 | 0 |  |
| O=C(/C=C/c1ccncc1)NO |  |  |  | 20 | 0 |  |

| Structure (SMILES) | EC50 (Hepatitis C virus [1]) [µM] | selectivity ratio ([4]; HuH7 cells) | CC50 at 72 h [5] [µM] | inhibition at 10 µM (Hepatitis C virus [6]) [%] | cytotoxicity at 72 h, 10 µM [7] [%] | other results |
| --- | --- | --- | --- | --- | --- | --- |
| COc1ccc(/C=C/C(=O)NO)cc1 |  |  |  | 15 | 0 |  |
| O=C(NO)c1ccc(C(F)(F)F)cc1 | 5.4 | > 18 | > 100 |  |  |  |
| O=C(NO)c1cc2cc(C(F)(F)F)ccc2s1 |  |  |  | 94 | 0 | cytotoxicity at 72 h, 1 µM [8]: 10%; inhibition at 1 µM (Hepatitis C virus [9]): 16% |
| O=C(/C=C/c1ccccn1)NO |  |  |  | 58 | 1 |  |
| COC(=O)c1sc2ccccc2c1S(=O)(=O)c1ccccc1 |  |  |  | 5 | 0 |  |
| CN1CCc2c(c3ccccc3n2Cc2ccc(C(=O)NO)cc2)C1 [TUBASTATIN A] |  |  |  | 97 | 70 |  |
| O=C(NO)c1cc2ccccc2[nH]1 |  |  |  | 45 | 7 |  |
| O=C(/C=C/c1ccc(Cl)cc1Cl)NO [CINNAMIC ACID HYDROXAMATE] | 0.078 | 104 | 8.1 |  |  |  |
| O=C(/C=C/c1ccc(C(F)(F)F)cc1)NO | 0.14 | 178 | 25 |  |  |  |
| O=C(/C=C/c1ccc(C(F)(F)F)cc1F)NO | 0.12 | 117 | 14 |  |  |  |
| O=C(/C=C/c1ccccc1)NO | 0.86 |  | 39 |  |  | selectivity ratio ([4]; huh-7): 45 |
| O=C(NO)c1cc2ccccc2o1 | 1.8 | 30 | 54 |  |  |  |
| O=C(/C=C/c1ccccc1C(F)(F)F)NO |  |  |  | 40 | 5 |  |
| O=C(NO)c1c[nH]c2ccccc12 |  |  |  | 0 |  |  |
| COc1cc(NC(=O)CCCCCCC(=O)NO)ccc1-c1cnco1 | 0.21 | 12 | 2.6 |  |  |  |
| O=C(NO)c1sc2ccccc2c1[S+]([O-])c1ccccc1 (stereo unspecified) | 1.4 | > 36 | > 50 |  |  |  |
| O=C(/C=C/c1c(F)cc(C(F)(F)F)cc1F)NO | 0.54 | 22 | 12 |  |  |  |
| O=C(/C=C/c1cccc(C(F)(F)F)c1)NO |  |  |  | 43 | 6 |  |
| O=C(/C=C/c1cccc(S(=O)(=O)Nc2ccccc2)c1)NO [BELINOSTAT] | 0.12 |  | 0.68 |  |  | selectivity ratio ([4]; huh-7): 6 |
| O=C(NO)c1cn(-c2ccccc2)c2ccccc12 |  |  |  | 11 |  |  |
| NC(=O)/C=C/c1ccc(C(F)(F)F)cc1 |  |  |  | 6 | 1 |  |
| O=C(NO)c1cc2ccccc2s1 | 1 | 28 | 28 |  |  |  |
| O=C(/C=C/c1ccc(Cl)cc1)NO | 6 | > 8 | > 50 |  |  |  |
| N#Cc1ccc(/C=C/C(=O)NO)cc1 |  |  |  | 99 | 18 | cytotoxicity at 72 h, 1 µM [8]: 16%; inhibition at 1 µM (Hepatitis C virus [9]): 45% |
| CS(=O)(=O)c1ccc(/C=C/C(=O)NO)cc1 |  |  |  | 93 | 0 | cytotoxicity at 72 h, 1 µM [8]: 0%; inhibition at 1 µM (Hepatitis C virus [9]): 30% |
